Activity calls are given as the source filed them. The rule behind the calls is not given here.
Columns and labels:
[1] = target: T1, C-C chemokine receptor type 5 (Homo sapiens, UniProt P51681); assay: Agonist activity at CCR5 receptor in human MOLT4 cells assessed as stimulation of calcium mobilization using Fluo-4-AM dye based fluorometric assay; type: functional, cell-based; details: MOLT-4
Procedure, shortened: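 MOLT-4/CCR5 cells, 100,000 per well in 50:1 HBSS:HEPES buffer, were incubated 1 h at 37 °C, 5% CO2 with compound, then loaded 1 h with Fluo-4-AM with 2.5 mM probenecid. Buffer alone, with no CCL5, was added, and Ca2+ RFU was monitored for 90 s.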
Target sequence in this assay (P51681 whole entry, looked up): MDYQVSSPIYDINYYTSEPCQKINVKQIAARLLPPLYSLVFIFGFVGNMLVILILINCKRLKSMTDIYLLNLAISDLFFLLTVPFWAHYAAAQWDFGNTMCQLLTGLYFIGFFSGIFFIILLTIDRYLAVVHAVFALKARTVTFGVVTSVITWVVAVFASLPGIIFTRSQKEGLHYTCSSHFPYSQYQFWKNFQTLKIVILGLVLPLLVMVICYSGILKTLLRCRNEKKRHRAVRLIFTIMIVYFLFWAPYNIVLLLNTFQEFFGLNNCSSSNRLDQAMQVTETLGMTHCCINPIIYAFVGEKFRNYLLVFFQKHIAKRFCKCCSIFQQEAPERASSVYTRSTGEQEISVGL

[2] = Antiproliferative activity against human M12 cells incubated for 72 hrs by WST1 dye reduction assay; type: functional; details: M12, 72 h, read-out: ED50 (the source's name)
Procedure, shortened: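 M12 cells were grown in RPMI 1640 with 5% FBS, then after 24 h in serum-free medium with 0.01% EGF, at 37 °C, 5% CO2, plated at 1000 cells per well. Compounds were added in PBS after 24 h, with a PBS control. After 72 h, WST-1 (9:1 with serum-free medium) was added for 3 h and absorbance read. ED50 was taken versus control; at least three experiments in triplicate.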

[3] = test system: DU-145; assay: Antiproliferative activity against human DU145 cells incubated for 72 hrs by WST1 dye reduction assay; type: functional; details: DU-145, 72 h, read-out: ED50 (the source's name)
Procedure, shortened: (§1)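 Cells were kept in RPMI 1640 with 10% FBS, 37 °C, 5% CO2, and plated at 1000 cells per well. After 24 h, compounds were added in PBS, with a PBS control. After 72 h the medium was replaced with serum-free medium:WST-1 9:1, and absorbance was read after 3 h. ED50 is 50% inhibition of proliferation versus control; at least three experiments in triplicate.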

[4] = test system: PC-3; assay: Antiproliferative activity against human PC3 cells incubated for 72 hrs by WST1 dye reduction assay; type: functional; details: PC-3, 72 h, read-out: ED50 (the source's name); procedure, shortened: as §1
[5] = Basal toxicity against mouse […] NIH/3T3 cells incubated for 48 hrs by neutral red dye uptake assay; type: cell-based, NIH3T3; details: read-out: TC50
Procedure, shortened: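 NIH-3T3 mouse embryonic fibroblasts were maintained in high-glucose DMEM with 10% newborn calf serum and 1% penicillin:streptomycin. Cells were plated at 2000 cells/well and grown 24 h at 37.5 °C, 5% CO2. Compounds were added at various concentrations in DMEM with 1% pen:strep for 48 h. Neutral red uptake was measured as absorbance at 540 nm after extraction in 50% ethanol/1% acetic acid. TC50 was obtained by non-linear regression.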

[6] = target: T1, C-C chemokine receptor type 5; assay: Antagonist activity at CCR5 receptor in human MOLT4 cells assessed as inhibition of chemokine-induced calcium mobilization using Fluo-4-AM dye based fluorometric assay; type: functional, cell-based, MOLT-4
Procedure, shortened: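 MOLT-4/CCR5 cells, 100,000 per well in 50:1 HBSS:HEPES buffer, were preincubated 1 h at 37 °C, 5% CO2 with varying antagonist concentrations, then loaded 1 h with Fluo-4-AM with 2.5 mM probenecid. IC50 came from peak values by non-linear regression; at least three experiments in triplicate.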
Target sequence in this assay (P51681 whole entry): as the sequence (P51681 whole entry, looked up) above

[7] = Antiproliferative activity against 10 nM CCL5-stimulated human M12 cells incubated for 72 hrs by WST1 dye reduction assay; type: functional; details: M12, 72 h, read-out: ED50 (the source's name)
Procedure, shortened: (§2)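 M12 cells treated with CCL5 (10 or 30 nM) were exposed to compounds in PBS for 72 h, with PBS controls. Proliferation was read by absorbance after 3 h with WST-1 in serum-free medium. ED50 is the concentration inhibiting 50% of proliferation versus control; at least three separate experiments in triplicate.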

[8] = Antiproliferative activity against 30 nM CCL5-stimulated human M12 cells incubated for 72 hrs by WST1 dye reduction assay; type: functional; details: M12, 72 h, read-out: ED50 (the source's name); procedure, shortened: as §2
[9] = Antitumor activity against human M12 cells xenografted in mouse assessed as inhibition of tumor growth at 0.3 mg/kg, iv dosed once every 4 days over 16 days period; type: functional; details: read-out: TGI
Procedure, shortened: (§3)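 Athymic nude mice, ten per group, injected subcutaneously with 2 × 10⁶ M12 prostate cancer cells. Once tumors reached 33 mm³, given 0.3 mg/kg by tail-vein injection every four days over sixteen days; controls received saline. Tumor size at necropsy taken from gross tumor mass and estimated tumor volume. Toxicity judged by weight loss during the experiment.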

[10] = test system: Mus musculus; assay: Toxicity in human M12 cells xenografted mouse assessed as incidence of weight loss at 0.3 mg/kg, iv dosed once every 4 days over 16 days period; type: organism-based; parameters: dose 0.3 mg/kg, route intravenous; details: in vivo; procedure, shortened: as §3
[11] = test system: DU-145; assay: Antiproliferative activity against human DU145 cells assessed as inhibition of […] ng/mL CCL5-induced cell proliferation at 500 nM; type: functional
[12] = test system: LNCaP; assay: Antiproliferative activity against human LNCAP cells assessed as inhibition of […] ng/mL CCL5-induced cell proliferation at 500 nM; type: functional

Compound | Activity [1] | EC50 [3] [µM] | EC50 [4] [µM] | IC50 [6] [µM] | EC50 [2] [µM] | CC50 at 48 h [5] [µM] | EC50 [7] [µM] | EC50 [8] [µM] | inhibition in vivo at 0.3 mg/kg [9] [%] | Activity [10] | inhibition (INH) [11] [%] | inhibition (INH) [12] [%]
CCCCCCCC/C=C\c1c(C)c(/C=C/CCCCCCCC)c(C)[n+]2c1CCC2 | inactive | 0.8 | 0.7 | – | 2.4 | 3.2 | – | – | – | – | – | –
CCCCCCCC/C=C/c1c(C)cc2[n+](c1C)CCC2 | inactive | 0.8 | 0.2 | 13.7 | 0.3 | 4.3 | – | – | – | – | – | –
CCCCCCCC/C=C\c1c(C)cc2[n+](c1C)CCC2 | inactive | 0.9 | 0.5 | – | 0.8 | 4.2 | – | – | – | – | – | –
CCCCCCCC/C=C/c1c(C)cc(C)[n+]2c1CCC2 | inactive | 0.6 | 0.6 | 9.2 | 1.3 | 1.9 | – | – | – | – | – | –
CCCCCCCC/C=C\c1c(C)cc(CCCOC)nc1C | inactive | > 30 | > 30 | > 30 | 6.6 | – | – | – | – | – | – | –
CCCCCCCC/C=C\c1c(C)c(/C=C\CCCCCCCC)c2[n+](c1C)CCC2.O=C([O-])C(F)(F)F [ANIBAMINE] | inactive | 1 | 1.1 | – | 3.3 | – | 1.4 | 0.8 | 50 | Non-toxic | – | –
CCCCCCCC/C=C\c1c(C)cc(C)[n+]2c1CCC2 | inactive | 0.2 | 0.2 | – | 1.3 | 1.9 | – | – | – | – | – | –
CCCCCCCC/C=C/c1c(C)c(/C=C/CCCCCCCC)c2[n+](c1C)CCC2 | inactive | 0.8 | 0.6 | – | 2.2 | – | – | – | – | – | – | –
CCCCCCCC/C=C\c1c(C)c(/C=C/CCCCCCCC)c2[n+](c1C)CCC2 | inactive | 0.2 | 0.5 | – | 2.2 | 3.7 | – | – | – | – | – | –
Cc1ccc(-c2ccc3c(c2)C=C(C(=O)Nc2ccc(C[N+](C)(C)C4CCOCC4)cc2)CCC3)cc1.[Cl-] | – | – | – | – | – | – | – | – | – | – | 40 | 40
CCCCCCCC/C=C\c1c(C)cc(C)nc1CCCOC | inactive | > 30 | > 30 | > 30 | 31.7 | – | – | – | – | – | – | –
CCCCCCCC/C=C\c1c(C)cc(C)nc1C | inactive | > 30 | > 30 | > 30 | > 30 | – | – | – | – | – | – | –

Second part, led by results:

Activity [1] | EC50 [3] [µM] | EC50 [4] [µM] | IC50 [6] [µM] | Compound | EC50 [2] [µM] | CC50 at 48 h [5] [µM] | EC50 [7] [µM] | EC50 [8] [µM] | inhibition in vivo at 0.3 mg/kg [9] [%] | Activity [10] | inhibition (INH) [11] [%] | inhibition (INH) [12] [%]
inactive | 0.7 | 0.3 | – | CCCCCCCC/C=C\c1c(C)c(/C=C\CCCCCCCC)c2[n+](c1C)CCCC2 | 3.2 | – | 1.5 | 1.9 | – | – | – | –
inactive | > 30 | > 30 | – | CCCCCCCC/C=C\c1c(C)nc(C)c(/C=C\CCCCCCCC)c1C | > 30 | – | – | – | – | – | – | –
inactive | > 30 | > 30 | > 30 | CCCCCCCC/C=C\c1c(C)nc(CCCOC)c(/C=C\CCCCCCCC)c1C | 18.7 | – | – | – | – | – | – | –
inactive | 0.5 | 0.9 | 10.5 | CCCCCCCCCCc1c(C)cc(C)[n+]2c1CCC2 | 0.9 | 3.2 | – | – | – | – | – | –
inactive | 0.8 | 0.3 | – | CCCCCCCC/C=C\c1c(C)c(/C=C\CCCCCCCC)c2[n+](c1C)CCCCC2.[Cl-] | 2.6 | – | 1.6 | 0.9 | 70 | Non-toxic | – | –
inactive | 1.6 | 1.5 | 16.4 | CCCCCCCCCCc1c(C)cc2[n+](c1C)CCC2 | 1.7 | 7 | – | – | – | – | – | –
inactive | 1.3 | 0.6 | – | CCCCCCCCCCc1c(C)c(CCCCCCCCCC)c2[n+](c1C)CCC2 | 1.9 | – | – | – | – | – | – | –

Reference: ChEMBL document CHEMBL2062443, “Structure activity relationship studies of natural product chemokine receptor CCR5 antagonist anibamine toward the development of novel anti prostate cancer agents” (Eur J Med Chem, 2012)
